Laboratory results: ChEMBL document CHEMBL1124456, “Synthesis and structure-activity relationship of substituted tetrahydro- and hexahydro-1,2-benzisothiazol-3-one 1,1-dioxides and thiadiazinones: potential anxiolytic agents” (J Med Chem, 1989)
One block for each molecule: values may come before it. The source made the active and inactive calls. The rule behind the calls is not given here.

Experiments:
Rattus norvegicus [1] = species on record: Rattus norvegicus; experiment: (§1) Antipsychotic activity was evaluated from the ability to block discrete trial conditioned avoidance response (CAR) of rats; assay type: functional
Summary of the method: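 Male CD rats (about 400–450 g) trained in discrete-trial avoidance. Compound given ip or po 30 min before testing, at 20 or 40 mg/kg or over a dose range, with at least five rats per dose. Intertrial, avoidance, escape and no-response trials were recorded. Avoidance block is the percentage of trials without avoidance. AB50 comes from a least-squares dose–effect regression line.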

Rattus norvegicus [2] = experiment: Compound was tested for antagonism of apomorphine-induced climbing behavior, after intraperitoneal dosing; assay type: functional; conditions: ip
Rattus norvegicus [3] = experiment: Compound was tested for antagonism of apomorphine-induced stereotyped behavior, after intraperitoneal dosing; NA is Inactive; assay type: functional, organism-based
Summary of the method: (§2)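 High-dose apomorphine-induced stereotyped behavior procedure. Test agents were given ip at doses up to 60 mg/kg.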

Rattus norvegicus [4] = experiment: In vivo ability (10.0 mg/kg) was to elicit serotonin syndrome in rat; assay type: functional
Summary of the method: (§3)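 Rat in vivo test adapted from published serotonin syndrome methods. Agents given ip; 5-MeO-DMT at 3.0 mg/kg ip was used to elicit the syndrome. Behaviour rated and reported as mean total score (±SEM).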

Rattus norvegicus [5] = experiment: In vivo ability (10.0 mg/kg) was to antagonize serotonin syndrome in rat; assay type: functional; summary of the method: as §3
[6] = target: T1, 5-hydroxytryptamine receptor 1A (Rattus norvegicus, UniProt P19327); experiment: In vitro ability to inhibit [3H]8-OH-DPAT binding to 5-hydroxytryptamine 1A receptor of rat hippocampus ([…]) from 12 to 17; assay type: tissue-based
T1 sequence (P19327 whole entry): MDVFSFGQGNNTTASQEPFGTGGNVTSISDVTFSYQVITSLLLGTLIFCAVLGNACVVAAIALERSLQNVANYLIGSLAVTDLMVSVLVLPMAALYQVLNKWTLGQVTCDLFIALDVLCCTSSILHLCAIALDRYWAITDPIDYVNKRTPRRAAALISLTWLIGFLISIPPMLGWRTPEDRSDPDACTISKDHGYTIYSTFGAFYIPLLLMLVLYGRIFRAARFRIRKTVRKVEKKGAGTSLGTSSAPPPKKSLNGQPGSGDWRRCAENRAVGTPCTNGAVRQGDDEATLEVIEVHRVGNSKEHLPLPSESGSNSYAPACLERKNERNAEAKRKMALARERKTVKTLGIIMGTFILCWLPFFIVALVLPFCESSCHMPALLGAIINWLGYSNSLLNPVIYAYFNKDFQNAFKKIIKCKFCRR

Rattus norvegicus [7] = species on record: Rattus norvegicus; experiment: Anti-psychotic activity from the ability to block discrete trial conditioned avoidance response (CAR) of rats.; assay type: functional
Summary of the method: (§4)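 Discrete-trial conditioned avoidance in male CD rats kept at about 400–450 g body weight. Dosing was ip or po, 30 min before testing, with at least five rats per dose (20 or 40 mg/kg, or a dose range). Computer recorded intertrial, avoidance and escape responses and no-response trials. Avoidance-block trials were taken as % of total trials, with control avoidance set at 100%. AB50 came from a least-squares dose-effect regression line.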

[8] = target: T1, 5-hydroxytryptamine receptor 1A; experiment: In vitro ability to inhibit [3H]-8-OH-DPAT binding to 5-hydroxytryptamine 1A receptor of rat hippocampus and value ranges from 15 - 31; assay type: tissue-based
[9] = target: D(2) dopamine receptor (Rattus norvegicus) (UniProt P61169); experiment: Inhibition of [3H]-spiperone binding to dopamine receptor D2 of rat limbic structures at 1 uM.; conditions: Limbic system
Rattus norvegicus [10] = experiment: Compound was tested for antagonism of apomorphine-induced climbing behavior, after intraperitoneal dosing.; assay type: functional; conditions: ip
Rattus norvegicus [11] = experiment: Compound was tested for antagonism of apomorphine-induced stereotyped behavior, after intraperitoneal dosing and value ranges from 37.28 - 52.78; assay type: functional; conditions: ip; summary of the method: as §2
[12] = target: T1, 5-hydroxytryptamine receptor 1A; experiment: In vitro ability to inhibit [3H]8-OH-DPAT binding to 5-HT1A receptor of rat hippocampus and the value ranges from 9 - 12; assay type: tissue-based
[13] = target: T1, 5-hydroxytryptamine receptor 1A; experiment: The inhibition activity of 5-HT1A at 1 uM
[14] = Partition coefficient (logP); assay type: physicochemical; conditions: octanol/water
[15] = target: Adrenergic receptor alpha-1 (Rattus norvegicus) (UniProt P15823+P23944+P43140); experiment: The percent inhibition of Alpha-1 adrenergic receptor at 1 uM; assay type: protein assay
[16] = target: GABA-A receptor; anion channel (Rattus norvegicus) (UniProt O09028+P15431+P18506+P18508+P19969+P20236+P23574+P23576+P28471+P28473+P30191+P62813+P63079+P63138+Q91ZM7+Q9ES14); experiment: Percent inhibition of GABA-A benzodiazepine receptor at 1 uM; assay type: protein-complex assay
Summary of the method: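 Male Sprague-Dawley rat brain (cerebellum and pons-medulla removed) was homogenized in 0.32 M sucrose to give a 30000g pellet, resuspended in Tris-HCl pH 7.5. Membranes were incubated with 1.5×10^-9 M [³H]diazepam (2.0 mL final) for 30 min at 4 °C, GF/C filtered, washed ice-cold and scintillation counted. Nonspecific binding was taken with 3×10^-6 M cold diazepam. Drug was tested at 1 μM.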

D(2) dopamine receptor = D(2) dopamine receptor (Rattus norvegicus, UniProt P61169); experiment: In vitro ability to inhibit [3H]spiperone binding to Dopamine receptor D2 of rat limbic structures and the value ranges from 116 - 159.; assay type: tissue-based, Limbic system
Rattus norvegicus [17] = species on record: Rattus norvegicus; experiment: Anti psychotic activity was evaluated from the ability to block discrete trial conditioned avoidance response (CAR) of rats and the value ranges from 26 - 143; assay type: functional; summary of the method: as §4
Rattus norvegicus [18] = experiment: Compound was tested for antagonism of apomorphine-induced climbing behavior, after intraperitoneal dosing and the value ranges from 0.97 - 11.7; assay type: functional; conditions: ip
Rattus norvegicus [19] = experiment: Compound was tested for antagonism of apomorphine-induced stereotyped behavior, after intraperitoneal dosing.; assay type: functional; conditions: ip; summary of the method: as §2
Rattus norvegicus [20] = experiment: Mean total score of In vivo ability (10.0 mg/kg) was to antagonize serotonin syndrome; assay type: functional
Rattus norvegicus [21] = experiment: Mean total score of in vivo ability (8.0 mg/kg) was to elicit serotonin syndrome; assay type: functional
[22] = target: T1, 5-hydroxytryptamine receptor 1A; experiment: In vitro ability to inhibit [3H]8-OH-DPAT binding to 5-hydroxytryptamine 1A receptor of rat hippocampus and the value ranges from 12 to 17.; assay type: tissue-based
[23] = target: T2, 5-hydroxytryptamine receptor 1A (Rattus norvegicus) (UniProt P19327); experiment: In vitro ability to inhibit [3H]-8-OH-DPAT binding to 5-hydroxytryptamine 1A receptor of rat hippocampus.; assay type: tissue-based; conditions: concentration not given here
T2 sequence (whole entry): T1 sequence (P19327 whole entry)

[24] = target: D(2) dopamine receptor (Rattus norvegicus) (UniProt P61169); experiment: In vitro ability to inhibit [3H]spiperone binding to Dopamine receptor D2 of rat limbic structures at 10 uM; assay type: tissue-based; conditions: Limbic system
[25] = target: T1, 5-hydroxytryptamine receptor 1A; experiment: In vitro ability to inhibit [3H]8-OH-DPAT binding to 5-hydroxytryptamine 1A receptor of rat hippocampus and the value ranges from 25 - 84; assay type: tissue-based
[26] = target: D(2) dopamine receptor (Rattus norvegicus) (UniProt P61169); experiment: Inhibition of [3H]spiperone binding to Dopamine receptor D2 of rat limbic structures; assay type: tissue-based; set-up: concentration or dose not given beside the values; conditions: Limbic system, concentration not given here
Rattus norvegicus [27] = species on record: Rattus norvegicus; experiment: Anti psychotic activity was evaluated from the ability to block discrete trial conditioned avoidance response (CAR) of rats and the value ranges from 32-61; assay type: functional; summary of the method: as §4
Rattus norvegicus [28] = experiment: Compound was tested for antagonism of apomorphine-induced climbing behavior, after intraperitoneal dosing; 1.29-27.21; assay type: functional; conditions: ip
[29] = target: T1, 5-hydroxytryptamine receptor 1A; experiment: In vitro ability to inhibit [3H]8-OH-DPAT binding to 5-hydroxytryptamine 1A receptor of rat hippocampus and the value ranges from 12 to 20.; assay type: tissue-based
Rattus norvegicus [30] = species on record: Rattus norvegicus; experiment: Anti psychotic activity was evaluated from the ability to block discrete trial conditioned avoidance response (CAR) of rats, value ranges from 32-71.; assay type: functional; summary of the method: as §4
[31] = target: T2, 5-hydroxytryptamine receptor 1A (Rattus norvegicus); experiment: In vitro ability to inhibit [3H]-8-OH-DPAT binding to 5-hydroxytryptamine 1A receptor of rat hippocampus at 1 uM; assay type: tissue-based
Rattus norvegicus [32] = species on record: Rattus norvegicus; experiment: Anti psychotic activity was evaluated from the ability to block discrete trial conditioned avoidance response (CAR) of rats. (95%CI); 39 to 53; assay type: functional; summary of the method: as §4
[33] = target: T1, 5-hydroxytryptamine receptor 1A; experiment: In vitro ability to inhibit [3H]8-OH-DPAT binding to 5-hydroxytryptamine 1A receptor of rat hippocampus and the value ranges from 245 to 736; assay type: tissue-based
Rattus norvegicus [34] = species on record: Rattus norvegicus; experiment: as §1; assay type: functional; summary of the method: as §4; remark: listed apart in the source

Chain of D(2) dopamine receptor (Rattus norvegicus) (P61169 whole entry): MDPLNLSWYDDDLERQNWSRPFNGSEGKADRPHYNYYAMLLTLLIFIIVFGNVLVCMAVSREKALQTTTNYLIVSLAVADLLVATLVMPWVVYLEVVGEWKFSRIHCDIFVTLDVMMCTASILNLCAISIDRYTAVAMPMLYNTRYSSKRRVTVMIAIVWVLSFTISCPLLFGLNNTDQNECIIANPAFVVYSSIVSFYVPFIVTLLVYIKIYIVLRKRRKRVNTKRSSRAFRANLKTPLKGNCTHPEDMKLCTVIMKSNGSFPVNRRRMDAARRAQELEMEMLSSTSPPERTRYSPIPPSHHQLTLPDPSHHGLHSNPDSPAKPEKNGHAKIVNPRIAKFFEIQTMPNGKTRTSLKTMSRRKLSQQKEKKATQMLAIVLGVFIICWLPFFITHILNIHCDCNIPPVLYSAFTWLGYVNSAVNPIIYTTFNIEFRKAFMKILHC
Chain of D(2) dopamine receptor (P61169 whole entry): as above

Compound: O=C1c2ccccc2S(=O)(=O)N1CCCCN1CCN(c2ncccn2)CC1 [IPSAPIRONE]
AB50 (Rattus norvegicus [1]): 42 mg/kg
ED50 (Rattus norvegicus [2]): 26 mg/kg
ED50 (Rattus norvegicus [3]): inactive
Mean (Rattus norvegicus [4]): 2.4
Mean (Rattus norvegicus [5]): 8.4

Ki [6]: 14 nM
Compound: Cl.O=C1C2C3C=CC(C4CC34)C2S(=O)(=O)N1CCCCN1CCN(c2cncc(Cl)n2)CC1 (stereo not drawn)
AB50 (Rattus norvegicus [7]): 40 mg/kg

Ki [8]: 22 nM
inhibition [9]: 0%
Compound: Cl.Cl.O=C1C2C3CCC(O3)C2S(=O)(=O)N1CCCCN1CCN(c2cccc(C(F)(F)F)c2)CC1 (stereo not drawn)
AB50 (Rattus norvegicus [7]): 40 mg/kg
ED50 (Rattus norvegicus [10]): 11.5 mg/kg
ED50 (Rattus norvegicus [11]): 44.4 mg/kg

Ki [12]: 10 nM
Ki [13]: 10 nM
logP [14]: 1.92
inhibition [15]: 54%
inhibition [16]: 0%
Ki (D(2) dopamine receptor): 136 nM
Compound: Cl.Cl.O=C1C2C3C=CC(C4C=CC43)C2S(=O)(=O)N1CCCCN1CCN(c2ncccn2)CC1 (stereo not drawn)
AB50 (Rattus norvegicus [17]): 39 mg/kg
ED50 (Rattus norvegicus [18]): 3.38 mg/kg
ED50 (Rattus norvegicus [19]): 32.2 mg/kg
Mean (Rattus norvegicus [20]): 5.1
Mean (Rattus norvegicus [21]): 3.9

Ki [22]: 15 nM
Compound: Cl.Cl.O=C1C2C3C=CC(C3)C2S(=O)(=O)N1CCCCN1CCN(c2cccc(C(F)(F)F)c2)CC1 (stereo not drawn)
AB50 (Rattus norvegicus [7]): 51 mg/kg

inhibition [23]: 52%
inhibition [9]: 14%
Compound: Cl.Cn1nnnc1N1CCN(CCCCN2C(=O)c3ccccc3S2(=O)=O)CC1
AB50 (Rattus norvegicus [7]): 40 mg/kg

inhibition [24]: 66%
Compound: CC1=C(C)CC2C(C1)C(=O)N(CCCCN1CCN(c3cncc(Cl)n3)CC1)S2(=O)=O.Cl.Cl.Cl (stereo not drawn)
AB50 (Rattus norvegicus [7]): 40 mg/kg

Ki [25]: 45 nM
inhibition [26]: 98%
Compound: Cl.Cl.Cl.O=C1C2C3CCC(C3)C2S(=O)(=O)N1CCCCN1CCN(c2cccc(Cl)c2)CC1 (stereo not drawn)
AB50 (Rattus norvegicus [27]): 41 mg/kg
ED50 (Rattus norvegicus [28]): 16 mg/kg
ED50 (Rattus norvegicus [19]): 34 mg/kg

Ki [29]: 16 nM
inhibition [26]: 97%
Compound: Cl.Cl.O=C1C2C3CCC(C3)C2S(=O)(=O)N1CCCCN1CCN(c2cccc(C(F)(F)F)c2)CC1 (stereo not drawn)
AB50 (Rattus norvegicus [30]): 43 mg/kg

inhibition [31]: 51%
inhibition [26]: 32%
Compound: Cl.O=C1C2C3CCC(C3)C2S(=O)(=O)N1CCCCN1CCN(c2cncc(Cl)n2)CC1 (stereo not drawn)
AB50 (Rattus norvegicus [32]): 45 mg/kg

Ki [33]: 434 nM
Compound: Cl.Cl.O=C1C2C3C=CC(C3)C2S(=O)(=O)N1CCCCN1CCN(c2ncccn2)CC1 (stereo not drawn)
AB50 (Rattus norvegicus [34]): 45 mg/kg
